# In ChEMBL document CHEMBL1255335 (Antimicrob Agents Chemother, 2008):
# B1: Beta-lactamase SHV-1 (Klebsiella pneumoniae), P0AD64 (protein)
# chain: MRYIRLCIISLLATLPLAVHASPQPLEQIKLSESQLSGRVGMIEMDLASGRTLTAWRADERFPMMSTFKVVLCGAVLARVDAGDEQLERKIHYRQQDLVDYSPVSEKHLADGMTVGELCAAAITMSDNSAANLLLATVGGPAGLTAFLRQIGDNVTRLDRWETELNEALPGDARDTTTPASMAATLRKLLTSQRLSARSQRQLLQWMVDDRVAGPLIRSVLPAGWFIADKTGAGERGARGIVALLGPNNKAERIVVIYLRDTPASMAERNQQIAGIGAALIEHWQR
# B2: Beta-lactamase SHV-72 (Klebsiella pneumoniae), A0ZX81 (protein)
# chain: MRYFRLCIISLLATLPLAVHASPQPLEQIKLSESQLSGRVGMIEMDLASGRTLTAWRADERFPMMSTFKVVLCGAVLARVDAGDEQLERKIHYRQQDLVDYSPVSEKHLADGMTVGELCAAAITMSDNSAANLLLATVGGPVGLTAFLRQIGDNVTRLDRWETELNEALPGDARDTTTPASMAATLRKLLTSQRLSARSQRQLLQWMVDDRVAGPLIRSVLPAGWFIADRTGAGERGARGIVALLGPNNKAERIVVIYLRDTPASMAERNQQIAGIGAALIEHWQR
# Assays:
# [1] = system: Klebsiella pneumoniae; assay: Antibacterial activity against Klebsiella pneumoniae INSRA1229 harboring SHV-72 Ile8Phe, Ala146Val, and Lys234Arg mutations by agar dilution method
# [2] = system: Escherichia coli; assay: Antibacterial activity against Escherichia coli DH5alpha with deltaampC by agar dilution method; format: functional
# [3] = system: Escherichia coli; assay: Antibacterial activity against Escherichia coli DH5alpha expressing Klebsiella pneumoniae beta-lactamase SHV-1 by agar dilution method; format: functional
# [4] = system: Escherichia coli; assay: Antibacterial activity against Escherichia coli DH5alpha expressing Klebsiella pneumoniae beta-lactamase SHV-72 by agar dilution method; format: functional
# [5] = system: Escherichia coli; assay: Antibacterial activity against Escherichia coli DH5alpha with deltaampC by agar dilution method in presence of 4 ug/ml Tazobactam; format: functional
# [6] = system: Escherichia coli; assay: Antibacterial activity against Escherichia coli DH5alpha expressing Klebsiella pneumoniae beta-lactamase SHV-1 by agar dilution method in presence of 4 ug/ml Tazobactam; format: functional
# [7] = system: Escherichia coli; assay: Antibacterial activity against Escherichia coli DH5alpha expressing Klebsiella pneumoniae beta-lactamase SHV-72 by agar dilution method in presence of 4 ug/ml Tazobactam; format: functional
# [8] = system: Klebsiella pneumoniae; assay: Antibacterial activity against Klebsiella pneumoniae INSRA1229 harboring SHV-72 Ile8Phe, Ala146Val, and Lys234Arg mutations in presence of 4 ug/ml Tazobactam; format: functional
# [9] = system: Escherichia coli; assay: Antibacterial activity against Escherichia coli DH5alpha with deltaampC by agar dilution method in presence of 2 ug/ml clavulanic acid; format: functional
# [10] = system: Escherichia coli; assay: Antibacterial activity against Escherichia coli DH5alpha expressing Klebsiella pneumoniae beta-lactamase SHV-1 by agar dilution method in presence of 2 ug/ml clavulanic acid; format: functional
# [11] = system: Escherichia coli; assay: Antibacterial activity against Escherichia coli DH5alpha expressing Klebsiella pneumoniae beta-lactamase SHV-72 by agar dilution method in presence of 2 ug/ml clavulanic acid; format: functional
# [12] = system: Klebsiella pneumoniae; assay: Antibacterial activity against Klebsiella pneumoniae INSRA1229 harboring SHV-72 Ile8Phe, Ala146Val, and Lys234Arg mutations by agar dilution method in presence of 2 ug/ml clavulanic acid; format: functional
# [13] = substrate: CC1(C)S[C@@H]2[C@H](NC(=O)Cc3ccccc3)C(=O)N2[C@H]1C(=O)O; assay: (§1) Activity of Klebsiella pneumoniae Beta-Lactamase SHV-1
# In short: (§2)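 SHV-1 or SHV-72 came from E. coli DH5α ΔampC clones grown 18 h at 37°C. Enzymes were purified by ion exchange then gel filtration, with protein measured by BCA. Km and kcat were measured by pH-stat microacidimetry, fitting complete hydrolysis time courses by nonlinear least squares, three determinations per substrate.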
# [14] = substrate: CC1(C)S[C@@H]2[C@H](NC(=O)[C@H](C(=O)O)c3ccsc3)C(=O)N2[C@H]1C(=O)O; assay: as §1; in short: as §2
# [15] = substrate: CC1(C)S[C@@H]2[C@H](NC(=O)Cc3ccccc3)C(=O)N2[C@H]1C(=O)O; assay: (§3) Ratio of Kcat to Km for Klebsiella pneumoniae Beta-Lactamase SHV-1
# In short: (§4)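 kcat/Km came from Km and kcat of purified enzyme, which was expressed in E. coli DH5α ΔampC and purified by ion exchange then gel filtration. Both constants were measured by computerized pH-stat microacidimetry, with complete hydrolysis progress curves fitted by nonlinear least-squares regression. Each substrate was run three times.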
# [16] = substrate: CC1(C)S[C@@H]2[C@H](NC(=O)[C@H](C(=O)O)c3ccsc3)C(=O)N2[C@H]1C(=O)O; assay: as §3; in short: as §4
# [17] = substrate: CCN1CCN(C(=O)N[C@@H](C(=O)N[C@@H]2C(=O)N3[C@@H]2SC(C)(C)[C@@H]3C(=O)O)c2ccccc2)C(=O)C1=O; assay: as §3; in short: as §4
# [18] = substrate: CC(=O)OCC1=C(C(=O)O)N2C(=O)[C@@H](NC(=O)Cc3cccs3)[C@H]2SC1; assay: (§5) Activity of Klebsiella pneumoniae Beta-Lactamase SHV-72; in short: as §2
# [19] = substrate: CC(C)(O/N=C(\C(=O)N[C@@H]1C(=O)N2C(C(=O)[O-])=C(C[n+]3ccccc3)CS[C@H]12)c1csc(N)n1)C(=O)O; assay: as §5; in short: as §2
# [20] = substrate: CC1(C)S[C@@H]2[C@H](NC(=O)Cc3ccccc3)C(=O)N2[C@H]1C(=O)O; assay: as §5; in short: as §2
# [21] = substrate: CC1(C)S[C@@H]2[C@H](NC(=O)[C@H](C(=O)O)c3ccsc3)C(=O)N2[C@H]1C(=O)O; assay: as §5; in short: as §2
# [22] = substrate: CC1(C)S[C@@H]2[C@H](NC(=O)[C@H](N)c3ccc(O)cc3)C(=O)N2[C@H]1C(=O)O; assay: as §5; in short: as §2
# [23] = substrate: CCN1CCN(C(=O)N[C@@H](C(=O)N[C@@H]2C(=O)N3[C@@H]2SC(C)(C)[C@@H]3C(=O)O)c2ccccc2)C(=O)C1=O; assay: as §5; in short: as §2
# [24] = substrate: CO/N=C(\C(=O)N[C@@H]1C(=O)N2C(C(=O)O)=C(COC(C)=O)CS[C@H]12)c1csc(N)n1; assay: as §5; in short: as §2
# [25] = substrate: CC(=O)OCC1=C(C(=O)O)N2C(=O)[C@@H](NC(=O)Cc3cccs3)[C@H]2SC1; assay: (§6) Ratio of Kcat to Km for Klebsiella pneumoniae Beta-Lactamase SHV-72; in short: as §4
# [26] = substrate: CC1(C)S[C@@H]2[C@H](NC(=O)Cc3ccccc3)C(=O)N2[C@H]1C(=O)O; assay: as §6; in short: as §4
# [27] = substrate: CC1(C)S[C@@H]2[C@H](NC(=O)[C@H](C(=O)O)c3ccsc3)C(=O)N2[C@H]1C(=O)O; assay: as §6; in short: as §4
# [28] = substrate: CC1(C)S[C@@H]2[C@H](NC(=O)[C@H](N)c3ccc(O)cc3)C(=O)N2[C@H]1C(=O)O; assay: as §6; in short: as §4
# [29] = substrate: CCN1CCN(C(=O)N[C@@H](C(=O)N[C@@H]2C(=O)N3[C@@H]2SC(C)(C)[C@@H]3C(=O)O)c2ccccc2)C(=O)C1=O; assay: as §6; in short: as §4
# [30] = Escherichia coli, DH5alpha, read-out: MIC
Molecule,MIC [1] [µg/mL],MIC [2] [µg/mL],MIC [3] [µg/mL],"MIC [4, 30] [µg/mL]",also measured
C[C@@H](O)[C@H]1C(=O)N2C(C(=O)O)=C(SCCNC=N)C[C@H]12 [IMIPENEM ANHYDROUS],0.125,–,–,–,–
O=C(O)c1cn(C2CC2)c2cc(N3CCNCC3)c(F)cc2c1=O [CIPROFLOXACIN],≤ 0.125,≤ 0.125,≤ 0.125,≤ 0.125,–
GENTAMICIN,–,< 0.125,0.25,–,MIC [4]: 0.25 µg/mL
CO[C@@]1(NC(=O)Cc2cccs2)C(=O)N2C(C(=O)O)=C(COC(N)=O)CS[C@@H]21 [CEFOXITIN],4,4,8,8,–
CC1(C)S[C@@H]2[C@H](NC(=O)[C@H](C(=O)O)c3ccsc3)C(=O)N2[C@H]1C(=O)O [TICARCILLIN],512,4,1020,8,–
CO/N=C(\C(=O)N[C@@H]1C(=O)N2C(C(=O)O)=C(COC(N)=O)CS[C@H]12)c1ccco1 [CEFUROXIME],2,4,4,8,–
CO/N=C(\C(=O)N[C@@H]1C(=O)N2C(C(=O)[O-])=C(C[N+]3(C)CCCC3)CS[C@H]12)c1csc(N)n1,0.03,0.03,0.03,0.03,–
CCN1CCN(C(=O)N[C@@H](C(=O)N[C@@H]2C(=O)N3[C@@H]2SC(C)(C)[C@@H]3C(=O)O)c2ccccc2)C(=O)C1=O [PIPERACILLIN],32,2,64,4,MIC [5]: 2 µM; MIC [6]: 2 µM; MIC [7]: 2 µM; MIC [8]: 2 µM
CC(C)(O/N=C(\C(=O)N[C@@H]1C(=O)N2C(C(=O)[O-])=C(C[n+]3ccccc3)CS[C@H]12)c1csc(N)n1)C(=O)O [CEFTAZIDIME],–,0.25,0.5,0.25,MIC [9]: 0.125 µg/mL; MIC [10]: 0.25 µg/mL; MIC [11]: 0.25 µg/mL
CC(=O)OCC1=C(C(=O)O)N2C(=O)[C@@H](NC(=O)Cc3cccs3)[C@H]2SC1 [CEPHALOTHIN],8,8,16,4,–
CC1(C)S[C@@H]2[C@H](/N=C/N3CCCCCC3)C(=O)N2[C@H]1C(=O)O [AMDINOCILLIN],0.25,0.125,0.5,0.25,–
COc1cc(Cc2cnc(N)nc2N)cc(OC)c1OC [TRIMETHOPRIM],0.5,≤ 0.125,≤ 0.125,≤ 0.125,–
CO/N=C(\C(=O)N[C@@H]1C(=O)N2C(C(=O)O)=C(CSc3nc(=O)c(O)nn3C)CS[C@H]12)c1csc(N)n1 [CEFTRIAXONE],0.03,0.03,0.03,0.03,MIC [9]: 0.06 µg/mL; MIC [10]: 0.03 µg/mL; MIC [4]: 0.03 µg/mL; MIC [12]: ≤ 0.015 µg/mL
CCN1CCN(C(=O)N[C@@H](C(=O)N[C@@H]2C(=O)N3C(C(=O)O)=C(CSc4nnnn4C)CS[C@H]23)c2ccc(O)cc2)C(=O)C1=O [CEFOPERAZONE],2,≤ 0.25,4,≤ 0.25,–
CO/N=C(\C(=O)N[C@@H]1C(=O)N2C(C(=O)O)=C(COC(C)=O)CS[C@H]12)c1csc(N)n1 [CEFOTAXIME],0.125,0.06,0.06,0.06,MIC [9]: 0.06 µg/mL; MIC [10]: 0.06 µg/mL; MIC [11]: 0.06 µg/mL; MIC [12]: 0.06 µg/mL
CC1(C)S[C@@H]2[C@H](NC(=O)[C@H](N)c3ccc(O)cc3)C(=O)N2[C@H]1C(=O)O [AMOXICILLIN],2050,8,2050,512,MIC [9]: 8 µM; MIC [10]: 8 µM; MIC [11]: 64 µM; MIC [12]: 64 µM
B1,–,–,–,–,kcat [13]: 1940 s⁻¹; Km [14]: 11 µM; kcat/Km [15]: 8.42e+07 M⁻¹ s⁻¹; kcat/Km [16]: 2e+07 M⁻¹ s⁻¹; kcat/Km [17]: 6.21e+07 M⁻¹ s⁻¹
B2,–,–,–,–,Km [18]: 141 µM; kcat [18]: 38 s⁻¹; kcat [19]: < 0.1 s⁻¹; Km [20]: 19 µM; kcat [20]: 5440 s⁻¹; Km [21]: 36 µM; kcat [21]: 1280 s⁻¹; Km [22]: 26 µM; kcat [22]: 5880 s⁻¹; Km [23]: 43 µM; kcat [23]: 1920 s⁻¹; kcat [24]: < 0.1 s⁻¹; kcat/Km [25]: 300000 M⁻¹ s⁻¹; kcat/Km [26]: 2.86e+08 M⁻¹ s⁻¹; kcat/Km [27]: 3.55e+07 M⁻¹ s⁻¹; kcat/Km [28]: 2.26e+08 M⁻¹ s⁻¹; kcat/Km [29]: 4.46e+07 M⁻¹ s⁻¹
